How the values were obtained:
[1] = biological target: T1, Muscarinic acetylcholine receptor M2 (Homo sapiens) (UniProt P08172); assay: Relative efficacy was evaluated on guinea pig heart (rate) at Muscarinic acetylcholine receptor M2; assay type: functional; conditions: Cavia porcellus; target entry is the homologue from another species
T1 sequence (whole entry): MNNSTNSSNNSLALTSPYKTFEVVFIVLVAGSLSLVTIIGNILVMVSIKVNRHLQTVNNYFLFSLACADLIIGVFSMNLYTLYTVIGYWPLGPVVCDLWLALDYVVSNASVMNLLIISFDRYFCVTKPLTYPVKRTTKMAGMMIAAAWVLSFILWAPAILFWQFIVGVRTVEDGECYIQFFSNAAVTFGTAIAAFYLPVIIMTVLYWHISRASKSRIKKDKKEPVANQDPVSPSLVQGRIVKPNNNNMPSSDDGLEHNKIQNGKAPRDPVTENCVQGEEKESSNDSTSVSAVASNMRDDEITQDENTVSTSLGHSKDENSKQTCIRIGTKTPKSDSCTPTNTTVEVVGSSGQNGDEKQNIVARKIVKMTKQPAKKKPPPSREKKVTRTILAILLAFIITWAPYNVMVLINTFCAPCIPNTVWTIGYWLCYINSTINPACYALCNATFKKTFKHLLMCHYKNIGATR
Procedure, shortened: (§1)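 Dissociation constants and relative efficacies derived from guinea pig tissue agonist responses by the Furchgott and Bursztyn method.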

[2] = biological target: Muscarinic acetylcholine receptor M3 (Cavia porcellus) (UniProt Q8VH26); assay: Relative efficacy was evaluated on guinea pig ileum at Muscarinic acetylcholine receptor M3; assay type: functional, tissue-based; procedure, shortened: as §1
Muscarinic acetylcholine receptor M3 (Cavia porcellus), sequence (Q8VH26 1-587): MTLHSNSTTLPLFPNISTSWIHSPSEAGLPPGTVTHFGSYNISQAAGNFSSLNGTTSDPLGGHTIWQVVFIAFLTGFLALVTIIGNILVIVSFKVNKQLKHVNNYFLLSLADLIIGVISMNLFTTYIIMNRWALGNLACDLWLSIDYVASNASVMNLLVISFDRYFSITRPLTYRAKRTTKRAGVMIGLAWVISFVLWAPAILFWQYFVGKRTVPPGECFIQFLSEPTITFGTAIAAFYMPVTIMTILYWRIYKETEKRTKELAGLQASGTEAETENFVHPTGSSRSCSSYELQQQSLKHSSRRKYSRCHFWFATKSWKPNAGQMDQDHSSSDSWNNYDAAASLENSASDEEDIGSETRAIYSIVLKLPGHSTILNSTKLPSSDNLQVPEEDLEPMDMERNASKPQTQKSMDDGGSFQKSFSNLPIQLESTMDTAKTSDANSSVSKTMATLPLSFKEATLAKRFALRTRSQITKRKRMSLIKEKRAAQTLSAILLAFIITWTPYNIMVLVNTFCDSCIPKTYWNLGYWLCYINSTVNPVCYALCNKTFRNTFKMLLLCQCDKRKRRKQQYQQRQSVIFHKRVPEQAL

[3] = biological target: Muscarinic acetylcholine receptor M3 (Cavia porcellus) (UniProt Q8VH26); assay: Intrinsic adtivitiy was measured by the ratio between the maximum response and the maximum response of muscarine in guinea pig ileum at Muscarinic acetylcholine receptor M3; assay type: functional, tissue-based
Procedure, shortened: (§2)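 Isolated guinea pig tissues in PSS. Responses are expressed as a percentage of the maximal response in the control curve. Potency is given as pD₂ (−log ED₅₀, the agonist concentration producing 50% of maximal contraction). […] Parallel tissues received only (±)-muscarine to check sensitivity. 6–10 observations, mean ± SEM.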

[4] = biological target: Muscarinic acetylcholine receptor M3 (Cavia porcellus) (UniProt Q8VH26); assay: Muscarinic potency was evaluated on guinea pig bladder at Muscarinic acetylcholine receptor M3 (expressed as -logED50); assay type: functional; procedure, shortened: as §2
[5] = biological target: T2, Muscarinic acetylcholine receptor M1 (Rattus norvegicus) (UniProt P08482); assay: Muscarinic potency was evaluated at ganglionic Muscarinic acetylcholine receptor M1 mediating Tachycardia in the pithed rat (Increase in heart rate)
T2 sequence (whole entry): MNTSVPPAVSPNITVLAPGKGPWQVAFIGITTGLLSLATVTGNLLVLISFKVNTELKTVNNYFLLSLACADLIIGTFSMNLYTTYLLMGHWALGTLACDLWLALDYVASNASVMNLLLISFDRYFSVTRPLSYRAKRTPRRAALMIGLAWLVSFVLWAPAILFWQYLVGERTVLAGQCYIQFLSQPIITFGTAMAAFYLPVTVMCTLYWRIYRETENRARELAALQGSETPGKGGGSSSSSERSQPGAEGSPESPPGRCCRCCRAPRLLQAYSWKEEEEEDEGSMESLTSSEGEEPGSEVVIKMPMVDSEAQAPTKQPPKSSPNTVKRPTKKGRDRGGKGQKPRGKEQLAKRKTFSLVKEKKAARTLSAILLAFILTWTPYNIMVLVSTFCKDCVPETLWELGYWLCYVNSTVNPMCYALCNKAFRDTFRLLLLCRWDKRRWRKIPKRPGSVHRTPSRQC
Procedure, shortened: (§3)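 Pithed rats, artificially respired at 60 cycles/min, 1 mL/100 g, and equilibrated ≥30 min until heart rate was stable (basal 300 ± 8 beats/min). Agonists in 0.9% saline given iv at 0.1 mL/100 g, with full recovery between single doses. Heart rate measured from the carotid pressure pulse. ED₅₀ read graphically from dose–response curves. 5–9 observations, mean ± SEM.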

Cavia porcellus [6] = species on record: Cavia porcellus; assay: Dissociation constant was evaluated on guinea pig heart (rate) at M2 muscarinic receptor; procedure, shortened: as §1
[7] = test system: Muscarinic acetylcholine receptor M2 (Cavia porcellus); assay: Intrinsic activity was measured as the ratio between the maximum response and the maximum response of muscarine in guinea pig heart at Muscarinic acetylcholine receptor M2
[8] = test system: Muscarinic acetylcholine receptor M2 (Cavia porcellus); assay: Muscarinic potency was evaluated on guinea pig heart (rate) at Muscarinic acetylcholine receptor M2
[9] = biological target: Muscarinic acetylcholine receptor M3 (Cavia porcellus) (UniProt Q8VH26); assay: Intrinsic adtivitiy was measured by the ratio between the maximum response and the maximum response of muscarine in guinea pig bladder at Muscarinic acetylcholine receptor M3; assay type: functional; procedure, shortened: as §2
Cavia porcellus [10] = species on record: Cavia porcellus; assay: Dissociation constant was evaluated on guinea pig ileum at M3 muscarinic receptor; procedure, shortened: as §1
[11] = biological target: Muscarinic acetylcholine receptor M3 (Cavia porcellus) (UniProt Q8VH26); assay: Relative efficacy was evaluated on guinea pig bladder at Muscarinic acetylcholine receptor M3; assay type: functional; procedure, shortened: as §1
[12] = biological target: Muscarinic acetylcholine receptor M3 (Cavia porcellus) (UniProt Q8VH26); assay: Muscarinic potency was evaluated on guinea pig ileum at Muscarinic acetylcholine receptor M3 (expressed as -logED50); assay type: functional, tissue-based; procedure, shortened: as §2
Cavia porcellus [13] = species on record: Cavia porcellus; assay: Dissociation constant was evaluated on guinea pig bladder at M3 muscarinic receptor; procedure, shortened: as §1
[14] = biological target: T3, Muscarinic acetylcholine receptor M2 (Rattus norvegicus) (UniProt P10980); assay: Muscarinic potency was evaluated at cardiac Muscarinic acetylcholine receptor M2 mediating Bradycardia in the pithed rat (Decrease in heart rate); assay type: functional; procedure, shortened: as §3
T3 sequence (whole entry): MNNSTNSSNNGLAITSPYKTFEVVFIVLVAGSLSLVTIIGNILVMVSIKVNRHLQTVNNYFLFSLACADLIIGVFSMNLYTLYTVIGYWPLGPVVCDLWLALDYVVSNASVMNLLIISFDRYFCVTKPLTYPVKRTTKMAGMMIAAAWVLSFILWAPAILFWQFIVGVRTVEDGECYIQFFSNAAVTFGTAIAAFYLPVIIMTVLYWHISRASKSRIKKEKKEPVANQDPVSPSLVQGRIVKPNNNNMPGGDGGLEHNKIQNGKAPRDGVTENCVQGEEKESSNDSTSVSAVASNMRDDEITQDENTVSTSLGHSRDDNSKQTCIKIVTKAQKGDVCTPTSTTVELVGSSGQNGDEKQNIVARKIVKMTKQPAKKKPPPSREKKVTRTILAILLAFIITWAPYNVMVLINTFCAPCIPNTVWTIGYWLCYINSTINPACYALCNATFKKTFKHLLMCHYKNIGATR

[15] = test system: Muscarinic acetylcholine receptor M2 (Cavia porcellus); assay: Muscarinic potency was evaluated on guinea pig heart (force) at Muscarinic acetylcholine receptor M2 (expressed as -logED50)
Cavia porcellus [16] = species on record: Cavia porcellus; assay: Dissociation constant was evaluated on guinea pig heart (force) at M2 muscarinic receptor; procedure, shortened: as §1
[17] = biological target: T1, Muscarinic acetylcholine receptor M2 (Homo sapiens); assay: Relative efficacy was evaluated on guinea pig heart (force) at Muscarinic acetylcholine receptor M2; assay type: functional; conditions: Cavia porcellus; target entry is the homologue from another species; procedure, shortened: as §1

Row | Compound | Relative efficacy [1] | Relative efficacy [2] | Intrinsic activity [3] | pD2 [4] | ED50 [5] [mg/kg] | -Log Kd (Cavia porcellus [6]) | Intrinsic activity [7] | -Log ED50 [8] | Intrinsic activity [9] | -Log Kd (Cavia porcellus [10]) | Relative efficacy [11] | pD2 [12] | -Log Kd (Cavia porcellus [13]) | ED50 [14] [mg/kg] | pD2 [15] | -Log Kd (Cavia porcellus [16]) | Relative efficacy [17]
1 | C[C@@H]1O[C@H](C[N+](C)(C)C)C[C@H]1F | 0.2 | 3 | 0.95 | 5.66 | 0.0045 | 5.77 | 0.98 | 6.87 | 0.88 | 5.72 | 1.5 | 7.36 | 4.39 | 0.0235 | 6.73 | 4.67 | 1.2
2 | C[C@@H]1O[C@@H](C[N+](C)(C)C)CC1(F)F | – | – | 0.97 | 4.16 | – | – | 1 | – | 1 | – | – | 5.33 | – | – | 6.28 | – | –
3 | C[C@H]1O[C@@H](C[N+](C)(C)C)CC1(F)F | 10 | 0.8 | 0.98 | 3.82 | 0.1 | 3.48 | 0.97 | 6.31 | 0.95 | 4.47 | 0.2 | 5.53 | 3.71 | 0.274 | 5.76 | 3.64 | 1.3
4 | C[C@@H]1O[C@H](C[N+](C)(C)C)CC1(F)F | 23 | 0.9 | 0.99 | 5.23 | 0.05 | 3.39 | 1 | 6.58 | 0.83 | 4.7 | 0.6 | 5.8 | 4.4 | 0.14 | 6.56 | 4.37 | 1.6
5 | C[C@@H]1O[C@H](C[N+](C)(C)C)C[C@H]1O (racemic) [MUSCARINE] | – | – | 1 | 5.69 | – | – | – | – | – | 5.95 | – | 7.1 | 4.62 | – | – | – | –
6 | C[C@H]1O[C@H](C[N+](C)(C)C)CC1(F)F | – | – | 0.99 | 3.95 | – | – | 0.98 | – | 0.67 | – | – | 4.85 | – | – | 5.77 | – | –
